A selection: hits, their analogues and other compounds. The true share with any hit is near 1.5%.
TCR-CD3 inh: blocks the human TCR-CD3 interaction. 0.37% of 360,000 active. AID 651800. TAMRA-labeled TCR probe fluorescence, biochemical. inhibition, % at 9.4 µM;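 further: recombinant mutant TCR 2C K166C tagged with TAMRA read by polarization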
DAGLB inh: blocks human DAGLB lipase activity; Q8NCG7; 0.059% of 340,000 active; HEK293T DAGLB membrane lysate, EnzChek fluorogenic substrate; inhibition, % at 5.17 µM; in the data active means inhibition above about 34%
HTRA1 inh: blocks human HTRA1 serine peptidase; AID 504803; 0.5% of 340,000 active; recombinant HTRA1, FP-rhodamine activity-based probe, fluorescence polarization; Q92743; inhibition, % at 5.96 µM; in the data active means inhibition above about 36%
mABHD4 FP: inhibitors of mouse ABHD4 | Q8VD66 | purified mABHD4, FP-Rh probe fluorescence polarization | inhibition, % at 8.92 µM | 0.54% of 370,000 active | AID 720543;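 active means inhibition exceeding the mean over every tested compound plus 3 SD, cut at about 30% in these data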
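Doses – 8.92 µM, single dose · Material – wild-type mouse ABHD4 protein · Replication – single well per compound (singlicate) · Measure – percent inhibition of probe binding, normalized to plate controls · Schedule – 45 min compound pre-incubation plus 60 min probe step, 25 °C · Detection – fluorescence polarization with parallel and perpendicular emission, 525/598 nm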
SIAE inh: blocks human sialic acid acetylesterase; inhibition, % at 9.66 µM; AID 1053197; SIAE FP-Rh probe binding, fluorescence polarization; 0.69% of 370,000 active; Q9HAT2;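 active means inhibition above a cutoff: mean of compounds within the control limits plus 3 SD of those, cut at about 17% in these data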
Target sequence (Q9HAT2 whole entry, looked up): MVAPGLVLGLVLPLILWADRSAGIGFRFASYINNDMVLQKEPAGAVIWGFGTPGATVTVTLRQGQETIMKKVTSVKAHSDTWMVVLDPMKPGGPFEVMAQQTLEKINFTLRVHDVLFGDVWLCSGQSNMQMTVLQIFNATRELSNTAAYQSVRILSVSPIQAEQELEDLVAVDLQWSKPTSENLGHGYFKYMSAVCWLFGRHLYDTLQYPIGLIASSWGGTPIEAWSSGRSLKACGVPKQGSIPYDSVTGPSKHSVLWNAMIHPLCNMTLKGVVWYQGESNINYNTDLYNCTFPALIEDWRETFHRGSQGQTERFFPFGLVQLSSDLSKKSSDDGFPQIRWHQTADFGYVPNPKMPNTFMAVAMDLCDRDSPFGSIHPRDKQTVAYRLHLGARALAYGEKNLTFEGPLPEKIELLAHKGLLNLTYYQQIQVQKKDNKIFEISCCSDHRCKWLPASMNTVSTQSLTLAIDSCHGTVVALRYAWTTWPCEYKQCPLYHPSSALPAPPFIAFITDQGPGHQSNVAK
HTRA1 inh conf: confirmation of human HTRA1 inhibitors; shares compounds with HTRA1 inh; recombinant HTRA1, FP-rhodamine activity-based probe, fluorescence polarization; inhibition, % at 5.96 µM; 66% of 1,600 active; AID 540248;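 active means mean inhibition over three repeats above a set limit taken from the earlier primary screen, cut at about 37% in these data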;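 further: inhibitors block probe binding so polarization drops and inhibition rises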
BSA TAMRA ctr: interferes with TAMRA-BSA probe, flagging TCR-CD3 hits. TAMRA-labeled BSA probe fluorescence counterscreen. inhibition, % at 9.4 µM. shares compounds with TCR-CD3 inh. 10% of 1,200 active. AID 652035; in the data active means inhibition above about 23%
TCR-CD3 conf: confirmation of human TCR-CD3 interaction inhibitors | 48% of 1,200 active | inhibition, % at 9.4 µM | shares compounds with TCR-CD3 inh | AID 652036 | TAMRA-labeled TCR probe fluorescence binding assay
ABHD4 confirm: confirmation of mouse ABHD4 inhibitors | purified mABHD4, FP-Rh probe fluorescence polarization | AID 720658 | 55% of 1,800 active | shares compounds with mABHD4 FP | inhibition, % at 8.92 µM;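 active means mean inhibition across replicates above the hit cutoff set in the primary screen, cut at about 30% in these data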
SIAE confirm: human SIAE inhibition, confirmation; inhibition, % at 9.66 µM; shares compounds with SIAE inh; 13% of 2,300 active; SIAE FP-Rh activity-based probe, fluorescence polarization;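 active means mean inhibition of the replicates above the hit cutoff set in the primary screen, cut at about 17% in these data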;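 further: inhibitors lower polarization as more probe stays unbound to SIAE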
Of the large screens only hits and unclear results are named; the others gave an inactive call (follow-up assays come after a bar, where shown). Unless noted, no stated cut-off is given here; in the data, active means inhibition above about 19%; inactive means the rest.

C/C(CC(=O)N1CCN(C=O)CC1)=N\NC(=O)c1cc2ccccc2cc1O	HTRA1 inh 39, mABHD4 FP 40, SIAE inh 20 | HTRA1 inh conf 37 | ABHD4 confirm 35 | SIAE confirm inactive
COC(=O)[C@]12C[C@H](CC(=O)NCCCCc3ccccc3)C(=O)N(Cc3ccccc3)C1=C[C@H](C(C)(C)C)O[C@@H]2C	none (no result: DAGLB inh, HTRA1 inh)
Oc1c(Cl)cc(Cl)cc1/C=N/NC(=S)NC1CC2C=CC1C2 (configuration not stated)	TCR-CD3 inh 23, HTRA1 inh 52, mABHD4 FP 39, SIAE inh 20 | HTRA1 inh conf 54 | BSA TAMRA ctr inactive | TCR-CD3 conf 28 | ABHD4 confirm 41 | SIAE confirm 21
CC1(C)CC(=O)C(C=Nc2ccc(O)cc2)=C(O)C1	none
O=C(CC1Nc2cccc3cccc(c23)NC1=O)Nc1ccc(F)cc1 (configuration not stated)	HTRA1 inh 61, SIAE inh 24 | HTRA1 inh conf inactive | SIAE confirm inactive
CCN(CC)C(=O)CC[C@@H]1CC[C@]2(CCCN(Cc3cccnc3)C2)O1	none (no result: TCR-CD3 inh, DAGLB inh, HTRA1 inh)
O=C(/C=C1\NC2(CCCC2)Cc2ccccc21)C(=O)N/N=C/c1ccc(O)c(O)c1	TCR-CD3 inh 28, HTRA1 inh 79, mABHD4 FP 32, SIAE inh 29 | HTRA1 inh conf 63 | ABHD4 confirm inactive | SIAE confirm inactive
CC(C)[C@@H]1NC(=O)[C@H]2C[C@@]3(C)c4ccccc4N[C@H]3N2C1=O	none (no result: TCR-CD3 inh, DAGLB inh, HTRA1 inh)
Oc1ccc(-c2csc(Nc3cccc4ccccc34)n2)cc1O	HTRA1 inh 71, SIAE inh 26 | HTRA1 inh conf 71 | SIAE confirm inactive
O=C(CSc1nc(=O)n(CCCN2CCOCC2)c2c1CCCC2)Nc1cccc([N+](=O)[O-])c1	none
CCNc1ccc(Br)cc(C(=O)/C=C/c2ccc(Cl)cc2Cl)c1=O	HTRA1 inh 64, mABHD4 FP 35, SIAE inh 17 | HTRA1 inh conf 59 | ABHD4 confirm 31 | SIAE confirm inactive
COc1ccc(/C=N/NC(=O)c2cc(O)c(O)c(O)c2)cc1Cn1cc([N+](=O)[O-])cn1	TCR-CD3 inh 63, HTRA1 inh 72, SIAE inh 46 | HTRA1 inh conf 82 | BSA TAMRA ctr inactive | TCR-CD3 conf 78 | SIAE confirm inactive
C#CCN1CC(N(C)CCO)CS1(=O)=O (configuration not stated)	none (no result: TCR-CD3 inh, DAGLB inh, HTRA1 inh)
O=C(/C(=N/N=C/c1ccc(O)c(O)c1O)c1ccccc1)c1ccccc1	HTRA1 inh 79, mABHD4 FP 53, SIAE inh 33 | HTRA1 inh conf 74 | ABHD4 confirm 47 | SIAE confirm inactive
O=C(COC(=O)c1c2c(nc3ccccc13)/C(=C\c1ccco1)CC2)NC1CCCC1	HTRA1 inh 58, mABHD4 FP 63, SIAE inh 23 | HTRA1 inh conf inactive | ABHD4 confirm 32 | SIAE confirm inactive
CC(=O)c1ccc2c(c1)C1C=CCC1C(c1cc3c(cc1Br)OCO3)N2 (configuration not stated)	none
O=C1c2cccc3c(O)ccc(c23)C(=O)N1Cc1ccccc1	TCR-CD3 inh 59, HTRA1 inh 66, mABHD4 FP 75, SIAE inh 42 | HTRA1 inh conf 46 | BSA TAMRA ctr 74 | TCR-CD3 conf 57 | ABHD4 confirm 80 | SIAE confirm 49
CCOC(=O)N1CCN(c2cc(NCCO)c([N+](=O)[O-])c3nonc23)CC1	none
COc1cccc2c1C(=O)c1c(O)c3c(c(O)c1C2=O)CC(O)(C(C)=O)CC3OC1CC(N(C)C)C(O)C(C)O1 (configuration not stated)	TCR-CD3 inh 156, HTRA1 inh 68, mABHD4 FP 72, SIAE inh 64 | HTRA1 inh conf 68 | BSA TAMRA ctr 176 | TCR-CD3 conf 145 | ABHD4 confirm 61 | SIAE confirm 54
COCCNc1nc(NCCOc2ccccc2Cl)c2sccc2n1	none (no result: DAGLB inh, HTRA1 inh)
Oc1ccc(/C=N/N=C(c2ccccc2)c2ccccc2)c(O)c1O	TCR-CD3 inh 35, HTRA1 inh 66, mABHD4 FP 42, SIAE inh 20 | HTRA1 inh conf 67 | BSA TAMRA ctr inactive | TCR-CD3 conf 28 | ABHD4 confirm 34 | SIAE confirm inactive
COC(=O)c1ccc(S(=O)(=O)N2CCC(NC(=O)CCC3CCCC3)CC2)cc1	none (no result: TCR-CD3 inh, DAGLB inh, HTRA1 inh)
N#CC1=C(N)Oc2ccc3ccc(O)cc3c2C1c1ccsc1 (configuration not stated)	TCR-CD3 inh 70, HTRA1 inh 126, mABHD4 FP 132, SIAE inh 126 | HTRA1 inh conf 58 | BSA TAMRA ctr 72 | TCR-CD3 conf 53 | ABHD4 confirm 88 | SIAE confirm 63
COCCNc1nc(NCc2cccc(OC)c2)c2sccc2n1	none (no result: DAGLB inh, HTRA1 inh)
NS(=O)(=O)c1ccc(N/N=C/c2ccc(O)c(O)c2O)c([N+](=O)[O-])c1	TCR-CD3 inh 59, HTRA1 inh 78, mABHD4 FP 60, SIAE inh 37 | HTRA1 inh conf 67 | BSA TAMRA ctr inactive | TCR-CD3 conf 74 | ABHD4 confirm 62 | SIAE confirm inactive
CC(=O)Nc1ccc(S(=O)(=O)NCc2ccc3[nH]c(C)cc3c2)cc1	none
O=C(CSc1nnc(-c2ccccn2)n1-c1ccccc1)Nc1ccc(OCc2ccccc2)cc1	none (no result: TCR-CD3 inh, DAGLB inh, HTRA1 inh)
COc1cccc2c1C(=O)c1c(O)c3c(c(O)c1C2=O)C[C@@](O)(C(=O)CO)C[C@@H]3OC1CC(N)C(O)C(C)O1 (some centres not stated)	TCR-CD3 inh 125, HTRA1 inh 73, mABHD4 FP 75, SIAE inh 54 | HTRA1 inh conf 65 | BSA TAMRA ctr 156 | TCR-CD3 conf 126 | ABHD4 confirm 55 | SIAE confirm 55
O=C(N[C@H](C(=O)N1CCC[C@H]1C(=O)NC1CCCC1)c1ccccc1)c1ccc(Cl)c(Cl)c1	none (no result: DAGLB inh, HTRA1 inh)
NC(=O)c1ncn([C@@H]2O[C@H](C(=O)Nc3ccc(Oc4ccccc4)nc3)[C@@H](O)[C@H]2O)n1	none (no result: DAGLB inh, HTRA1 inh)
C/C(=N\NC(=O)c1cc2ccccc2cc1O)c1cc2ccccc2o1	HTRA1 inh 36, SIAE inh 17 | HTRA1 inh conf inactive | SIAE confirm inactive

High-throughput results (PubChem)
